Data from ChEMBL document CHEMBL1671620, “Mutations in the fks1 gene in Candida albicans, C. tropicalis, and C. krusei correlate with elevated caspofungin MICs uncovered in AM3 medium using the method of the European Committee on Antibiotic Susceptibility Testing” (2008).
Values after ≈ are worked out from the molar mass of the structure shown.

Tests used:
Candida albicans [1] = test: Antifungal activity against Candida albicans isolate 18 expressing wild type 1,3-beta-glucan synthase grown on AM3 media after 24 hrs by EUCAST microdilution method; conditions: isolate 18, 24 h
Candida albicans [2] = test: Antifungal activity against Candida albicans isolate 22 harboring 1,3-beta-glucan synthase HS1 point mutant grown on RPMI media after 24 hrs by EUCAST microdilution method; conditions: isolate 22, 24 h
Pichia kudriavzevii [3] = test: Antifungal activity against Candida krusei isolate 1 harboring 1,3-beta-glucan synthase HS1 point mutant grown on RPMI media after 24 hrs by EUCAST microdilution method; conditions: isolate 1, 24 h
Candida albicans [4] = test: Antifungal activity against Candida albicans isolate 20 harboring 1,3-beta-glucan synthase HS1 point mutant grown on RPMI media after 24 hrs by EUCAST microdilution method; conditions: isolate 20, 24 h
Candida albicans [5] = test: Antifungal activity against Candida albicans isolate 3 expressing wild type 1,3-beta-glucan synthase grown on RPMI media after 24 hrs by EUCAST microdilution method; conditions: isolate 3, 24 h
Candida albicans [6] = test: Antifungal activity against Candida albicans isolate 5 expressing wild type 1,3-beta-glucan synthase grown on RPMI media after 24 hrs by EUCAST microdilution method; conditions: isolate 5, 24 h
Candida albicans [7] = test: Antifungal activity against Candida albicans isolate 3 expressing wild type 1,3-beta-glucan synthase grown on AM3 media after 48 hrs by EUCAST microdilution method; type: functional; conditions: isolate 3, 24 h, in the assay text read “after 24 hrs” for “after 48 hrs”
How it was run: (§1)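 EUCAST (AFST-EUCAST) broth microdilution with caspofungin at 0.015 to 8 μg/ml final, in AM3 with glucose added to 2% final. Final inoculum was 10⁵ yeast cells/ml, with microplates prepared in batches and stored at −20°C. Plates were incubated at 35°C in humid ambient air and read spectrophotometrically after shaking at 24 h and 48 h. MIC was ≥50% growth reduction versus drug-free well; 90% end point also read at both times.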

Candida albicans [8] = test: Antifungal activity against Candida albicans isolate 21 harboring 1,3-beta-glucan synthase HS1 point mutant grown on RPMI media after 24 hrs by EUCAST microdilution method; conditions: isolate 21, 24 h
Candida albicans [9] = test: Antifungal activity against Candida albicans isolate 13 expressing wild type 1,3-beta-glucan synthase grown on RPMI media after 24 hrs by EUCAST microdilution method; conditions: isolate 13, 24 h
Candida tropicalis [10] = test: Antifungal activity against Candida tropicalis isolate 2 harboring 1,3-beta-glucan synthase HS1 point mutant grown on AM3 media after 24 hrs by EUCAST microdilution method; conditions: isolate 2, 24 h
Candida albicans [11] = test: Antifungal activity against Candida albicans isolate 4 expressing wild type 1,3-beta-glucan synthase grown on RPMI media after 24 hrs by EUCAST microdilution method; conditions: isolate 4, 24 h
Candida albicans [12] = test: Antifungal activity against Candida albicans isolate 1 expressing wild type 1,3-beta-glucan synthase grown on AM3 media after 48 hrs by EUCAST microdilution method; type: functional; conditions: isolate 1, 24 h, in the assay text read “24 hrs” for “48 hrs”
How it was run: as §1

Candida albicans [13] = test: Antifungal activity against Candida albicans isolate 19 harboring 1,3-beta-glucan synthase HS1 point mutant grown on RPMI media after 24 hrs by EUCAST microdilution method; conditions: isolate 19, 24 h
Candida albicans [14] = test: Antifungal activity against Candida albicans isolate 15 expressing wild type 1,3-beta-glucan synthase grown on AM3 media after 48 hrs by EUCAST microdilution method; type: functional; conditions: isolate 15, 24 h, in the assay text read “24 hrs” for “48 hrs”
How it was run: as §1

Candida albicans [15] = test: Antifungal activity against Candida albicans isolate 11 expressing wild type 1,3-beta-glucan synthase grown on AM3 media after 48 hrs by EUCAST microdilution method; type: functional; conditions: isolate 11, 24 h, in the assay text read “after 24 hrs” for “after 48 hrs”
How it was run: as §1

Candida albicans [16] = test: Antifungal activity against Candida albicans isolate 25 expressing wild type 1,3-beta-glucan synthase grown on RPMI media after 24 hrs by EUCAST microdilution method; conditions: isolate 25, 24 h
Candida albicans [17] = test: Antifungal activity against Candida albicans isolate 17 expressing wild type 1,3-beta-glucan synthase grown on RPMI media after 24 hrs by EUCAST microdilution method; conditions: isolate 17, 24 h
Candida albicans [18] = test: Antifungal activity against Candida albicans isolate 9 expressing wild type 1,3-beta-glucan synthase grown on AM3 media after 48 hrs by EUCAST microdilution method; type: functional; conditions: isolate 9, 24 h, in the assay text read “after 24 hrs” for “after 48 hrs”
How it was run: as §1

Pichia kudriavzevii [19] = test: Antifungal activity against Candida krusei ATCC 6258 expressing wild type 1,3-beta-glucan synthase grown on AM3 media after 48 hrs by EUCAST microdilution method; type: functional; conditions: ATCC 6258, 24 h, in the assay text read “after 24 hrs” for “after 48 hrs”
How it was run: as §1

Candida albicans [20] = test: Antifungal activity against Candida albicans isolate 7 expressing wild type 1,3-beta-glucan synthase grown on AM3 media after 48 hrs by EUCAST microdilution method; type: functional; conditions: isolate 7, 24 h, in the assay text read “after 24 hrs” for “after 48 hrs”
How it was run: as §1

Candida albicans [21] = test: Antifungal activity against Candida albicans isolate 25 expressing wild type 1,3-beta-glucan synthase grown on AM3 media after 48 hrs by EUCAST microdilution method; type: functional; conditions: isolate 25, 24 h, in the assay text read “after 24 hrs” for “after 48 hrs”
How it was run: as §1

Candida albicans [22] = test: Antifungal activity against Candida albicans isolate 23 harboring 1,3-beta-glucan synthase HS2 point mutant grown on AM3 media after 24 hrs by EUCAST microdilution method; conditions: isolate 23, 24 h
Candida tropicalis [23] = test: Antifungal activity against Candida tropicalis ATCC 750 expressing wild type 1,3-beta-glucan synthase grown on AM3 media after 48 hrs by EUCAST microdilution method; type: functional; conditions: ATCC 750, 24 h, in the assay text read “24 hrs” for “48 hrs”
How it was run: as §1

Candida albicans [24] = test: Antifungal activity against Candida albicans isolate 14 expressing wild type 1,3-beta-glucan synthase grown on RPMI media after 24 hrs by EUCAST microdilution method; conditions: isolate 14, 24 h
Candida albicans [25] = test: Antifungal activity against Candida albicans isolate 2 expressing wild type 1,3-beta-glucan synthase grown on RPMI media after 24 hrs by EUCAST microdilution method; conditions: isolate 2, 24 h
Candida albicans [26] = test: Antifungal activity against Candida albicans isolate 1 expressing wild type 1,3-beta-glucan synthase grown on RPMI media after 24 hrs by EUCAST microdilution method; conditions: isolate 1, 24 h
Candida albicans [27] = test: Antifungal activity against Candida albicans isolate 22 harboring 1,3-beta-glucan synthase HS1 point mutant grown on AM3 media after 24 hrs by EUCAST microdilution method; conditions: isolate 22, 24 h

SMILES: CC[C@H](C)C[C@H](C)CCCCCCCCC(=O)N[C@H]1C[C@@H](O)[C@@H](NCCN)NC(=O)[C@@H]2[C@@H](O)CCN2C(=O)[C@H]([C@H](O)CCN)NC(=O)[C@H]([C@H](O)[C@@H](O)c2ccc(O)cc2)NC(=O)[C@@H]2C[C@@H](O)CN2C(=O)[C@H]([C@@H](C)O)NC1=O [CASPOFUNGIN]
- MIC (Candida albicans [1]): 0.015 µg/mL (≈ 0.0137 µM)
- MIC (Candida albicans [2]): 2 µg/mL (≈ 1.83 µM)
- MIC (Pichia kudriavzevii [3]): 8 µg/mL (≈ 7.32 µM)
- MIC (Candida albicans [4]): 2 µg/mL (≈ 1.83 µM)
- MIC (Candida albicans [5]): 0.25 µg/mL (≈ 0.229 µM)
- MIC (Candida albicans [6]): 0.5 µg/mL (≈ 0.457 µM)
- MIC (Candida albicans [7]): 0.06 µg/mL (≈ 0.0549 µM)
- MIC (Candida albicans [8]): 2 µg/mL (≈ 1.83 µM)
- MIC (Candida albicans [9]): 0.5 µg/mL (≈ 0.457 µM)
- MIC (Candida tropicalis [10]): 1 µg/mL (≈ 0.915 µM)
- MIC (Candida albicans [11]): 0.5 µg/mL (≈ 0.457 µM)
- MIC (Candida albicans [12]): 0.03 µg/mL (≈ 0.0274 µM)
- MIC (Candida albicans [13]): 1 µg/mL (≈ 0.915 µM)
- MIC (Candida albicans [14]): 0.03 µg/mL (≈ 0.0274 µM)
- MIC (Candida albicans [15]): 0.03 µg/mL (≈ 0.0274 µM)
- MIC (Candida albicans [16]): 0.25 µg/mL (≈ 0.229 µM)
- MIC (Candida albicans [17]): 0.5 µg/mL (≈ 0.457 µM)
- MIC (Candida albicans [18]): 0.03 µg/mL (≈ 0.0274 µM)
- MIC (Pichia kudriavzevii [19]): 0.06 µg/mL (≈ 0.0549 µM)
- MIC (Candida albicans [20]): 0.06 µg/mL (≈ 0.0549 µM)
- MIC (Candida albicans [21]): 0.03 µg/mL (≈ 0.0274 µM)
- MIC (Candida albicans [22]): 0.5 µg/mL (≈ 0.457 µM)
- MIC (Candida tropicalis [23]): 0.06 µg/mL (≈ 0.0549 µM)
- MIC (Candida albicans [24]): 1 µg/mL (≈ 0.915 µM)
- MIC (Candida albicans [25]): 0.25 µg/mL (≈ 0.229 µM)
- MIC (Candida albicans [26]): 0.25 µg/mL (≈ 0.229 µM)
- MIC (Candida albicans [27]): 1 µg/mL (≈ 0.915 µM)
